Experimental data reported in paper PMC6318406 (Asian Pacific Journal of Cancer Prevention : APJCP, 2018).
“Also recorded” adds a separate entry of the source. Marks after values point to notes of the source that are not given here.

Legend:
Format in all cases: in vivo, rat
alpha-fetoprotein (AFP) = experiment: Serum alpha-fetoprotein; settings: HCC afflicted rats, 50 mg/kg b.wt orally daily for 5 weeks; mean ± SE
Method in brief: (§1)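 Female Wistar rats, 170-200 g, 10/group. HCC induced by oral NDEA in 0.9% saline, 20 mg/kg five times weekly for 4 weeks, then 10 mg/kg five times weekly for 1 week. Saline-dosed healthy and untreated HCC groups. Overnight fast after the last dose. Retro-orbital blood drawn under ether and clotted 45 min at room temperature. Serum spun at 1,800 x g for 15 min at 4°C and stored at -20°C. Rat ELISA kits. Mean ± SE; ANOVA with Tukey test.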

endoglin (ENG) = experiment: Serum endoglin; settings: HCC afflicted rats, 50 mg/kg b.wt orally daily for 5 weeks; mean ± SE
Method in brief: as §1

[1] = tested on: heat shock protein-70 (HSP-70); experiment: Serum heat shock protein-70; settings: HCC afflicted rats, 50 mg/kg b.wt orally daily for 5 weeks; mean ± SE
Method in brief: as §1

[2] = tested on: β-cell leukemia/lymphoma 2 (Bcl-2); experiment: Serum Bcl-2 by ELISA in NDEA-induced HCC rats; settings: HCC afflicted rats, 50 mg/kg b.wt orally daily for 5 weeks
Method in brief: as §1

pro-caspase 3 = experiment: Serum pro-caspase 3 by ELISA in NDEA-induced HCC rats; settings: HCC afflicted rats, 50 mg/kg b.wt orally daily for 5 weeks
Method in brief: as §1

lipocalin-2 (LCN-2) = experiment: Serum lipocalin-2; settings: HCC afflicted rats, 50 mg/kg b.wt orally daily for 5 weeks
Method in brief: as §1

[3] = tested on: hepatocellular carcinoma (HCC) afflicted rats; experiment: Histological examination of liver tissue sections; settings: 50 mg/kg b.wt orally daily for 5 weeks, H and E stain
[4] = Oral pharmacokinetic study in normal rats
[5] = Oral pharmacokinetic study in HCC-induced rats; settings: serum
Method in brief: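 HCC induced by oral NDEA (20 mg/kg five times weekly for 4 weeks, then 10 mg/kg for 1 week). Rats (n=6) were fasted 12 h, then given one oral 50 mg/kg dose of free or nanocomposite test compound. Serum was sampled 0.083–24 h, spiked with pyrogallol and extracted into ethyl acetate. Measured by C18 HPLC at 280 nm; non-compartmental analysis, ke from terminal log-linear slope, MRT = AUMC/AUC.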

[6] = normal rats, single dose 50 mg/kg p.o., serum
[7] = normal rats, single dose 50 mg/kg p.o., serum, 50 mg/kg

## O=C(O)c1cc(O)c(O)c(O)c1 [GA, 3,4,5-trihydroxy benzoic acid]
alpha-fetoprotein (AFP)
  Serum AFP: 41.19 ± 0.83^b ng/ml
Endoglin (ENG)
  Serum ENG: 4.16 ± 0.14^b ng/ml
[1]
  Serum HSP-70: 43.56 ± 0.8426^b ng/ L
[2]
  Change in serum Bcl-2 with respect to the HCC group: -32.9%
pro-caspase 3
  Change in serum pro-caspase 3 with respect to the HCC group: -60.5%
lipocalin-2 (LCN-2)
  Change in serum LCN-2 with respect to the HCC group: -34.8%
[3]
  Histopathological findings in liver tissue section: markedly recovered the anaplastic changes in the rat liver tissues; also recorded: congestion in the portal vein, multiple newly formed bile ducts and inflammatory cells infiltration in between at the portal area; also recorded: focal aggregations of mononuclear leucocytes inflammatory cells were detected in the hepatic parenchyma
[4]; [6]
  AUMC: 2.03 ± 0.44 µg·mL/h
  AUMC last: 1.3 ± 0.13 µg·mL/h
[4]; normal rats, single dose 50 mg/kg p.o., serum concentration-time profile
  Duration of action: approximately 1 hr
[4]; [7]
  C max: 1570 ± 108 ng/mL
  MRT: 1.063 ± 0.155 h
[4]; rat, serum, po, 50 mg/kg
  AUC(0-inf): 1890 ± 130 ng·h/mL
  AUC(0-t): 1640 ± 45 ng·h/mL
  Tmax: 0.46 ± 0.085 h
  half-life: 0.62 ± 0.09 h
[4]; rat, serum, po, 50 mg/kg, C max, normal rats, single dose 50 mg/kg p.o.
  Cmax: 1590 ng/mL
[4]; rat, serum, po, 50 mg/kg, MRT, normal rats, single dose 50 mg/kg p.o.
  MRT: 1.06 h
[5]; HCC-afflicted rats, single dose 50 mg/kg p.o.
  AUMC last: 1.55 ± 0.014 µg·mL/h
[5]; rat, po, 50 mg/kg
  AUC(0-inf): 1670 ± 40 ng·h/mL
  AUC(0-t): 1340 ± 194 ng·h/mL
  MRT: 1.43 ± 0.34 h
  half-life: 1.4 ± 0.32 h
